# Compounds with a hit are over-represented: about 2% of the library has one in this group of screens.
# Runt-SMMHC FRET: inhibitors of RUNX1 Runt–CBFb-SMMHC binding, primary screen, biochemical, FRET, Cerulean-Runt, Venus-CBFb-SMMHC, uHTS; Runt-related transcription factor 1 (Homo sapiens) + Core-binding factor subunit beta …; Cerulean-Runt/Venus-CBFb-SMMHC FRET ratio 530/480, 1 h; inhibition, % at 20 µM; 220,000 compounds, 0.74% hits;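 active = mean inhibition across duplicate retests at 20 µM reaching about 50%, limit read from the data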;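 also: inhibitors lower the FRET ratio by blocking Runt binding to CBFb-SMMHC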
# MEX-5 binding: MEX-5 zinc finger RNA-binding disruptors – biochemical, C. elegans, fluorescence polarization, MLPCN library, primary screen; Zinc finger protein mex-5 (Caenorhabditis elegans), Q9XUB2; MEX-5/FITC-TCR2 RNA binding; stronger effect = lower value; activity score (negative = inhibition of binding), % at 10 µM; 300,000 compounds, 0.38% hits; AID 1832, 2009;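 active = inhibition past about -25% in most replicates, and total fluorescence under double the plate's negative control median, limit read from the data; inconclusive = replicates evenly split on the limit, or fluorescence at least double controls; inactive = too little inhibition in most replicates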
# Runt-CBFb FRET: inhibitors of RUNX1 Runt–CBFb binding, primary screen, biochemical, FRET, Cerulean-Runt, Venus-CBFb, uHTS; Runt-related transcription factor 1 (Homo sapiens) + Core-binding factor subunit beta …; Cerulean-Runt/Venus-CBFb FRET ratio 530/480, 1 h; inhibition, % at 20 µM; 220,000 compounds, 0.46% hits; AID 1496, 2009;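 active = inhibition over about 50% at 20 µM in the single-dose screen, limit read from the data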
#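 Schedule: protein complex preformed 1 h, compound exposure 1 h, room temperature, dark; test system: Cerulean-labeled Runt domain protein; amount: 100 nM per protein; buffer or medium: Tris 50 mM pH 7.5, KCl, K2SO4, 0.01% BSA; read-out: loss of energy transfer signal; detection: FRET fluorescence; controls: 5 µM unlabeled CBFb as full-inhibition high control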
# PKD1 inh: inhibitors of human PKD1 kinase, biochemical, fluorescence polarization | Serine/threonine-protein kinase D1 (Homo sapiens), Q15139 | PKD1 kinase fluorescence polarization assay | inhibition, % (no concentration beside the values) | 200,000 compounds, 0.056% hits
# Target sequence (Q15139 whole entry, looked up): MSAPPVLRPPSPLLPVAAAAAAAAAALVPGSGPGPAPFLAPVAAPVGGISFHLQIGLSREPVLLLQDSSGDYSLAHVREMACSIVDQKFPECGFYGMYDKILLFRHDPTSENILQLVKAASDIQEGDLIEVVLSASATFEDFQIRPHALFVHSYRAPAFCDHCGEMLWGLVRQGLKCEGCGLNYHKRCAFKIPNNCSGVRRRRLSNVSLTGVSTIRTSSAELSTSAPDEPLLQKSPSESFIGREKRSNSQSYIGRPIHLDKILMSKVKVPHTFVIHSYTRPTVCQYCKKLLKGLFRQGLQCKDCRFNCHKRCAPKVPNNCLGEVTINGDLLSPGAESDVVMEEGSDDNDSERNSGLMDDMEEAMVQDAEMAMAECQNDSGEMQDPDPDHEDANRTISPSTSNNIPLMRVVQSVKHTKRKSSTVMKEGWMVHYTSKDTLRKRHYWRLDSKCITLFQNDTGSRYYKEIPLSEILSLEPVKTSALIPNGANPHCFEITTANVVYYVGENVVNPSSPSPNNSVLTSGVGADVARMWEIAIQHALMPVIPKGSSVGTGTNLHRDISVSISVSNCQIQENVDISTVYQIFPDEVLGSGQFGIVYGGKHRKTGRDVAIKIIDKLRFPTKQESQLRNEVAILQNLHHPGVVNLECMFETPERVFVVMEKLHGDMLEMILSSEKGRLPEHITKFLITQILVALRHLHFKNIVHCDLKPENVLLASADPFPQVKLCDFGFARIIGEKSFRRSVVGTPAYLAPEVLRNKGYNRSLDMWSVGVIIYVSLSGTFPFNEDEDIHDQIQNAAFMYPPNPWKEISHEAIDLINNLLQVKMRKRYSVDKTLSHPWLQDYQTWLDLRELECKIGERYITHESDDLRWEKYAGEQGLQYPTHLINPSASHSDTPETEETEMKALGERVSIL
# EBV gp42 inh: Epstein-Barr virus gp42 inhibitors, primary screen, biochemical, uHTS, fluorescence polarization; 220,000 compounds, 0.42% hits; Fluorescence polarization binding assay, mP read-out; AID 1085, 2008; Glycoprotein 42 (Epstein-Barr virus (strain AG876)), Q1HVG2; inhibition, % (tested at 21.74 µM)
# RanGTP-Imp inh: inhibitors of RanGTP-importin-beta interaction, primary screen, biochemical, FRET, CFP-Ran, YFP-importin-beta, homogeneous; cell-free CFP-Ran/YFP-importin-beta FRET ratio; inhibition, % (concentration not given with the values); 300,000 compounds, 1.1% hits; AID 2216, 2009;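 active = more than half of the replicate wells show a fall in the fluorescence ratio signal beyond about 16%, limit read from the data, passing the limit was not always enough; inconclusive = exactly half of the replicate wells pass the set limit; inactive = fewer than half of replicates pass the limit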
# RUNX1 CBFb TR: inhibitors of RUNX1 Runt–CBFb binding, biochemical, TR-FRET; shares compounds with Runt-CBFb FRET; TR-FRET RUNX1 Runt domain-CBFb binding; inhibition, % at 20 µM; 480 compounds, 20% hits; AID 1502, 2009; in the data active = inhibition above about 40%
# Numbers stand for hits; - = inactive; ? = inconclusive; . = not tested or not shown. Rule as the data show it, unless noted: active = inhibition above about 50%; inactive = the rest.
SMILES,Runt-SMMHC FRET,MEX-5 binding,Runt-CBFb FRET,PKD1 inh,EBV gp42 inh,RanGTP-Imp inh,RUNX1 CBFb TR
Oc1cc(-n2cccn2)c(O)cc1-n1cccn1,100.0,-,52.6,.,-,-,-
CN(C)S(=O)(=O)c1cccc(NC(=O)c2ccc(COc3ccccc3)cc2)c1,.,-,.,.,.,-,.
O=C(NNC1=C(C(=O)C(F)(F)F)CCC1)c1ccc(Cl)cc1,-,-,77.2,-,-,-,-
Cc1cc(F)ccc1NC(=O)c1cc(S(=O)(=O)N2CCc3ccccc32)cn1C,.,-,.,.,.,-,.
CN(C)c1oc(/C=C/c2ccccc2)nc1C#N,122.2,-,62.8,-,-,-,-
C/C(=N\NC(=O)c1nnn(-c2nonc2N)c1CSc1ccccc1)c1ccc2c(c1)OCO2,.,-,.,.,.,-,.
CCCCNC(=O)c1cc2c(=O)n3cccc(C)c3nc2s1,.,-,.,.,.,-,.
C=CCn1c(CCC(=O)O)ccc1-c1ccc(OC)cc1,-,-,-,-,-,-,.
CC(C)c1ccccc1OCC(=O)Nc1ccc2[nH]ncc2c1,.,-,.,.,.,-,.
c1cncc(CNC2CCCc3ccccc32)c1 (stereo not drawn),-,-,-,-,-,-,.
CCNC(=S)N(Cc1cc2c(C)ccc(C)c2[nH]c1=O)C1CCCC1,-,-,59.6,-,-,-,-
Oc1ccc(-c2csc(-c3cccnc3)n2)cc1O,-,-,52.8,.,-,-,67.6
O=C(NNC(=O)c1cc(O)c(O)c(O)c1)NC1CCCCC1,-,-,55.1,-,-,-,61.3
COc1ccc(CCn2c(N)c(C(=O)NCc3ccco3)c3nc4ccccc4nc32)cc1,78.7,-,57.7,-,-,57.6,-
CCC(=O)NC(=S)NNC(=O)c1ccccc1[N+](=O)[O-],-,-,50.9,-,-,-,-
O=C1CC(c2ccco2)CC(O)=C1C=NCCO (stereo not drawn),-,-,80.6,-,-,-,-
CCCn1nc(NC(=O)C2CCCO2)c2cc3cccc(C)c3nc21 (stereo not drawn),81.5,-,62.4,.,-,67.7,-
N#CC1=C(N)Oc2cc(O)ccc2C1c1cccs1 (stereo not drawn),-,-,-,-,-,-,.
Cc1ccc(SCc2c(C(=O)N/N=C/c3ccc4c(c3)OCO4)nnn2-c2nonc2N)cc1,.,-,.,.,.,-,.
CC(=O)N1CCC2(CC1)C(C#N)=C(N)Oc1c2sc2nc(C)cc(C)c12,-,-,-,-,-,?,.
CCNC(=S)N(Cc1cc2cc(C)ccc2[nH]c1=O)C1CCCC1,-,-,57.7,-,-,-,-
COc1cc(OC)c(C2CC(=O)N3CN(c4ccccc4)CSC3=C2C#N)cc1OC (stereo not drawn),110.8,-,80.4,-,-,-,-
COc1cc(-c2csc(NC3CCCCC3)n2)cc(OC)c1OC,.,-,.,.,.,-,.
COc1ccc(-c2cnc3c(c2)CCC3(C#N)C#N)cc1,-,-,-,-,-,-,.
CC(C)NC(=O)c1cccc(Cn2cc(Cl)cn2)c1,-,-,53.6,-,-,-,-
SMILES,Runt-SMMHC FRET,MEX-5 binding,Runt-CBFb FRET,PKD1 inh,EBV gp42 inh,RanGTP-Imp inh,RUNX1 CBFb TR
O=c1oc2c(-c3ccc([N+](=O)[O-])cc3)cc(O)cc2s1,-,-,56.0,.,-,-,-
CCNC(=S)N/N=C1\C(=O)c2cccc3cccc1c23,-,-,-,-,-,-,.
CCOC(=O)c1ccccc1NC(=O)COC(=O)c1c(CC)noc1C,.,-,.,.,.,-,.
CN(CCC#N)C(=O)COC(=O)c1c2c(nc3ccccc13)/C(=C/c1ccco1)CC2,.,-,73.6,-,95.2,-,62.6
N#C/C(=C\c1ccc[nH]1)C(=O)Nc1ccccc1Cl,.,-,.,.,.,-,.
O=C(O)CCCN1C(=O)C2C3CC(C2C1=O)C1C(c2ccccc2)c2sc(=O)n(-c4ccccc4)c2SC31 (stereo not drawn),-,-,-,-,-,-,.
Oc1ccc(-c2cnns2)c(O)c1,.,-61.4,73.3,-,-,-,57.6
Nn1c(-c2ccccc2)nc2cc(Cl)ccc2c1=O,.,-,.,.,.,-,.
CCCc1cc(=O)oc2c3c(cc(OCC(=O)NCCN4CCOCC4)c12)OC(C)(C)CC3,.,-,.,.,.,?,.
CCCn1c(SCC(=O)NCc2ccco2)nnc1-c1ccncc1,-,-,73.8,-,-,-,-
COc1ccccc1NC(=O)CNC(=O)c1ccccc1,-,-,-,-,-,-,.
Oc1ccc(-c2csc(Nc3ncccn3)n2)cc1O,-,-,50.4,-,-,-,41.7
O=C(O)c1cccc(NC(=O)c2cccc(S(=O)(=O)Nc3cccc([N+](=O)[O-])c3)c2)c1,.,-,.,.,.,?,.
COc1ccc(/C=N/NC(=O)c2nc(-c3ccccc3)n(-c3ccccc3)n2)cc1OC,-,-,76.0,-,-,-,-
O=C(NCC1CCCO1)c1ccccc1 (stereo not drawn),-,-,-,-,-,-,.
CCOC(=O)CC(=O)CSc1nc(CC)c(C)cc1C#N,-,-,52.8,.,-,-,-
Cc1sc2nc3n(c(=O)c2c1C)CCCS3,-,-,-,-,-,?,.
CCCn1c(CCC(=O)O)ccc1-c1cccs1,-,-,-,-,-,?,.
CCOC(=O)C1=C(C)N(c2ccccc2)C(=O)/C1=C\c1ccc(O)c(OC)c1,-,-,54.9,.,-,-,59.6
Cc1[nH][nH]c(=O)c1C(c1c(C)[nH][nH]c1=O)c1cn(Cc2ccccc2Cl)c2ccccc12,-,-,-,-,-,-,.
COc1ccc(-n2c(=S)[nH]c3cc(C(=O)NCc4ccco4)ccc3c2=O)c(OC)c1,-,-,-,-,-,-,.
CN(C)c1cccc(C(=O)OCc2cc(=O)oc3cc(O)ccc23)c1,80.8,-,84.6,-,51.7,?,52.0
O=C(Nc1ccc(S(=O)(=O)Nc2nccs2)cc1)C(F)(F)F,.,-,.,.,.,-,.
CCCCc1cc(=O)oc2c(CN(C)C)c(O)c(Cl)cc12,156.0,.,74.7,-,-,.,-
CCOC(=O)c1cnc2ccc(C)cc2c1Sc1ccc(F)cc1,-,-,85.8,-,-,-,-
CN(C)c1oc(-c2ccccc2)nc1C#N,-,-,-,-,-,-,.

# Bioassay records deposited in PubChem BioAssay by several laboratories.
